Test results from ChEMBL document CHEMBL2069258, “Novel phosphoramidate prodrugs of N-acetyl-(D)-glucosamine with antidegenerative activity on bovine and human cartilage explants” (J Med Chem, 2012).

Test system: Cartilage tissue
Assay: Antidegenerative activity against bovine cartilage explant assessed as inhibition of IL1-induced of GAG release at 10 mM for 1 day before IL-1 treatment measured after 6 days by colorimetric analysis relative to control
Assay type: functional
Details: Bos taurus
Procedure, shortened: (§1)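 Articular cartilage explants from different cows, equilibrated 24 h, then cultured 1 day in DMEM with hydrolyzed lactalbumin, 50 μg/mL vitamin C, penicillin/streptomycin and ITS, with or without compound. IL-1 10 ng added; medium changed every two days; harvested 6 days later. GAG in medium by Blyscan colorimetric assay. Fold increase over minus-IL-1 control used to derive % reduction versus IL-1-only fold. Triplicate per experiment; mean and SE over n cows.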

Compared with `N[C@H]1C(O)O[C@H](CO)[C@@H](O)[C@@H]1O` (stereo partly drawn) [GLUCOSAMINE], `CC(=O)N[C@@H]1[C@@H](O)[C@H](O)[C@@H](CO)O[C@H]1O` [N-ACETYLGLUCOSAMINE] is lower in inhibition at 10000 µM: 19% for the first, 9.3% for the second.

Test system: not listed separately
Assay: Antidegenerative activity against human cartilage explant assessed as inhibition of IL1-induced of GAG release at 250 uM for 1 day before IL-1 treatment measured after 6 days by colorimetric analysis relative to control
Assay type: functional
Details: Cartilage tissue
Procedure, shortened: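 Human explants: 24 h equilibration, 1 day preincubation with compound in DMEM/lactalbumin/vitamin C/ITS medium, then IL-1 10 ng for 6 days with medium renewed every two days. Compounds dissolved in DMSO, with a 0.25% DMSO control. GAG released measured colorimetrically (Blyscan). % reduction = (mean control release − mean sample release)/control release × 100.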

`N[C@H]1C(O)O[C@H](CO)[C@@H](O)[C@@H]1O` (stereo partly drawn) [GLUCOSAMINE] showed an inhibition at 250 µM of 14.1%.

Test system: Cartilage tissue
Assay: Antidegenerative activity against bovine cartilage explant assessed as inhibition of IL1-induced of GAG release at 0.1 mM for 1 day before IL-1 treatment measured after 6 days by colorimetric analysis relative to control
Assay type: functional
Details: Bos taurus
Procedure, shortened: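 Articular cartilage explants from different cows, equilibrated 24 h, then cultured one day in DMEM + hydrolyzed lactalbumin + 50 μg/mL vitamin C + penicillin/streptomycin + ITS with or without compound (0.1 mM). GAG release then induced with 10 ng IL-1 and continued six days, medium changed every two days. Medium GAG measured by Blyscan colorimetric assay. GAG fold-increase versus minus-IL-1 control. Percent reduction relative to IL-1-only fold. Triplicates per experiment, mean of n experiments.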

First: CCOC(=O)CN(C)P(=O)(Oc1ccc(OC)cc1)O[C@H]1[C@H](O)[C@@H](CO)O[C@H](O)[C@@H]1NC(C)=O (stereo partly drawn)
Second: CCC[C@H](NP(=O)(Oc1ccc(OC)cc1)O[C@H]1[C@H](O)[C@@H](CO)O[C@H](O)[C@@H]1NC(C)=O)C(=O)OCC (stereo partly drawn)
The inhibition at 100 µM of the first is lower: -24.9% for the first, 11.8% for the second.

First: COc1ccc(OP(=O)(O[C@H]2[C@H](O)[C@@H](CO)O[C@H](O)[C@@H]2NC(C)=O)N2CCC[C@H]2C(=O)OC(C)C)cc1 (stereo partly drawn)
Second: CCC(C)OC(=O)[C@@H]1CCCN1P(=O)(Oc1ccc(OC)cc1)O[C@H]1[C@H](O)[C@@H](CO)O[C@H](O)[C@@H]1NC(C)=O (stereo partly drawn)
The inhibition at 100 µM of the first is higher: 17.5% for the first, -4.4% for the second.

Compared with `COc1ccc(OP(=O)(O[C@H]2[C@H](O)[C@@H](CO)O[C@H](O)[C@@H]2NC(C)=O)N2CCC[C@H]2C(=O)OC2CCCCC2)cc1` (stereo partly drawn), `COc1ccc(OP(=O)(O[C@H]2[C@H](O)[C@@H](CO)O[C@H](O)[C@@H]2NC(C)=O)N2CCC[C@H]2C(=O)OC(C)(C)C)cc1` (stereo partly drawn) is higher in inhibition at 100 µM: -9.6% for the first, -8% for the second.

First: COC(=O)[C@@H](NP(=O)(Oc1ccc(OC)cc1)O[C@H]1[C@H](O)[C@@H](CO)O[C@H](O)[C@@H]1NC(C)=O)C(C)C (stereo partly drawn)
Second: CC(=O)N[C@@H]1[C@@H](O)[C@H](O)[C@@H](CO)O[C@H]1O [N-ACETYLGLUCOSAMINE]
The inhibition at 100 µM of the first is lower: -4.4% for the first, 5.4% for the second.

Molecule `N[C@H]1C(O)O[C@H](CO)[C@@H](O)[C@@H]1O` (stereo partly drawn) [GLUCOSAMINE] has an inhibition at 100 µM of 0.8%.

Test system: not listed separately
Assay: Cytotoxicity against bovine articular chondrocytes assessed as cell viability at 10 mM by MTT assay relative to control
Set-up: species or system Bos taurus
Details: cattle, read-out: Activity
Procedure, shortened: (§2)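 Chondrocyte monolayers tested in parallel with the explant work. Viability measured by MTT and expressed as percent of untreated cells (no compound = 100%). Mean and SE over n experiments, each in triplicate.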

Going from `N[C@H]1C(O)O[C@H](CO)[C@@H](O)[C@@H]1O` (stereo partly drawn) [GLUCOSAMINE] to `CC(=O)N[C@@H]1[C@@H](O)[C@H](O)[C@@H](CO)O[C@H]1O` [N-ACETYLGLUCOSAMINE], the viability at 10000 µM rises from 56% to 61%.

Test system: not listed separately
Assay: Antidegenerative activity against human cartilage explant assessed as inhibition of IL1-induced of GAG release at 10 uM for 1 day before IL-1 treatment measured after 6 days by colorimetric analysis relative to control
Assay type: functional
Details: Cartilage tissue
Procedure, shortened: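 Human cartilage explants, equilibrated 24 h, then cultured one day in DMEM + hydrolyzed lactalbumin + 50 μg/mL vitamin C + penicillin/streptomycin + ITS with compound. 10 ng IL-1 then added and culture continued six days, medium replaced every two days. Medium GAG measured by Blyscan colorimetric assay. Percent reduction = (mean control − mean sample release)/control × 100, against a 0.25% DMSO + IL-1 control.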

Compared with `COc1ccc(OP(=O)(O[C@H]2[C@H](O)[C@@H](CO)O[C@H](O)[C@@H]2NC(C)=O)N2CCC[C@H]2C(=O)OC(C)C)cc1` (stereo partly drawn), `CCC(C)OC(=O)[C@@H]1CCCN1P(=O)(Oc1ccc(OC)cc1)O[C@H]1[C@H](O)[C@@H](CO)O[C@H](O)[C@@H]1NC(C)=O` (stereo partly drawn) is higher in inhibition at 10 µM: 24.4% for the first, 27.1% for the second.

Molecule `N[C@H]1C(O)O[C@H](CO)[C@@H](O)[C@@H]1O` (stereo partly drawn) [GLUCOSAMINE] has an inhibition at 10 µM of 10.3%.

Test system: not listed separately
Assay: Cytotoxicity against human articular chondrocytes assessed as metabolic activity at 10 uM by WST-1 assay
Details: read-out: Activity

First: COc1ccc(OP(=O)(O[C@H]2[C@H](O)[C@@H](CO)O[C@H](O)[C@@H]2NC(C)=O)N2CCC[C@H]2C(=O)OC(C)C)cc1 (stereo partly drawn)
Second: CCC(C)OC(=O)[C@@H]1CCCN1P(=O)(Oc1ccc(OC)cc1)O[C@H]1[C@H](O)[C@@H](CO)O[C@H](O)[C@@H]1NC(C)=O (stereo partly drawn)
The viability at 10 µM of the first is higher: 79.4% for the first, 53.9% for the second.

Work on `N[C@H]1C(O)O[C@H](CO)[C@@H](O)[C@@H]1O` (stereo partly drawn) [GLUCOSAMINE] yielded a viability at 10 µM of 107%.

Test system: Cartilage tissue
Assay: Antidegenerative activity against bovine cartilage explant assessed as inhibition of IL1-induced of GAG release at 1 mM for 1 day before IL-1 treatment measured after 6 days by colorimetric analysis relative to control
Assay type: functional
Details: Bos taurus
Procedure, shortened: as §1

Going from `N[C@H]1C(O)O[C@H](CO)[C@@H](O)[C@@H]1O` (stereo partly drawn) [GLUCOSAMINE] to `CC(=O)N[C@@H]1[C@@H](O)[C@H](O)[C@@H](CO)O[C@H]1O` [N-ACETYLGLUCOSAMINE], the inhibition at 1000 µM falls from 3.4% to -1%.

Test system: Serum
Assay: Stability of compound in human serum assessed as hydrolysis after 17 hrs by NMR analysis
Assay type: ADME, cell-free
Details: not given
Procedure, shortened: (§3)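 Prodrug disappearance followed by NMR in guinea pig or human serum at 37 °C, pH 7.0. Half-life taken from the apparent first-order rate constant, by linear regression of pseudo-first-order plots of prodrug concentration versus time.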

For `COc1ccc(OP(=O)(O[C@H]2[C@H](O)[C@@H](CO)O[C@H](O)[C@@H]2NC(C)=O)N2CCC[C@H]2C(=O)OC(C)(C)C)cc1` (stereo partly drawn), the Stability was “Stable”.

Test system: not listed separately
Assay: Cytotoxicity against bovine articular chondrocytes assessed as cell viability at 0.1 mM by MTT assay relative to control
Set-up: species or system Bos taurus
Details: cattle, read-out: Activity
Procedure, shortened: as §2

Compared with `CCOC(=O)CN(C)P(=O)(Oc1ccc(OC)cc1)O[C@H]1[C@H](O)[C@@H](CO)O[C@H](O)[C@@H]1NC(C)=O` (stereo partly drawn), `CCC[C@H](NP(=O)(Oc1ccc(OC)cc1)O[C@H]1[C@H](O)[C@@H](CO)O[C@H](O)[C@@H]1NC(C)=O)C(=O)OCC` (stereo partly drawn) is higher in viability at 100 µM: 32% for the first, 93% for the second.

First: COc1ccc(OP(=O)(O[C@H]2[C@H](O)[C@@H](CO)O[C@H](O)[C@@H]2NC(C)=O)N2CCC[C@H]2C(=O)OC(C)C)cc1 (stereo partly drawn)
Second: CCC(C)OC(=O)[C@@H]1CCCN1P(=O)(Oc1ccc(OC)cc1)O[C@H]1[C@H](O)[C@@H](CO)O[C@H](O)[C@@H]1NC(C)=O (stereo partly drawn)
The viability at 100 µM of the first is lower: 90% for the first, 96% for the second.

Compared with `COc1ccc(OP(=O)(O[C@H]2[C@H](O)[C@@H](CO)O[C@H](O)[C@@H]2NC(C)=O)N2CCC[C@H]2C(=O)OC(C)(C)C)cc1` (stereo partly drawn), `COC(=O)[C@@H](NP(=O)(Oc1ccc(OC)cc1)O[C@H]1[C@H](O)[C@@H](CO)O[C@H](O)[C@@H]1NC(C)=O)C(C)C` (stereo partly drawn) is higher in viability at 100 µM: 91% for the first, 96% for the second.

First: N[C@H]1C(O)O[C@H](CO)[C@@H](O)[C@@H]1O (stereo partly drawn) [GLUCOSAMINE]
Second: CC(=O)N[C@@H]1[C@@H](O)[C@H](O)[C@@H](CO)O[C@H]1O [N-ACETYLGLUCOSAMINE]
The viability at 100 µM of the first is lower: 106% for the first, 107% for the second.

Test system: not listed separately
Assay: Cytotoxicity against bovine articular chondrocytes assessed as cell viability at 1 mM by MTT assay relative to control
Set-up: species or system Bos taurus
Details: cattle, read-out: Activity
Procedure, shortened: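 Chondrocyte monolayer cultures exposed to compound in parallel with the explant experiments. Viability read by MTT, as percent of untreated control cells (100%). Mean of n experiments from different cows, each run in triplicate.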

Going from `CCOC(=O)CN(C)P(=O)(Oc1ccc(OC)cc1)O[C@H]1[C@H](O)[C@@H](CO)O[C@H](O)[C@@H]1NC(C)=O` (stereo partly drawn) to `CCC(C)OC(=O)[C@@H]1CCCN1P(=O)(Oc1ccc(OC)cc1)O[C@H]1[C@H](O)[C@@H](CO)O[C@H](O)[C@@H]1NC(C)=O` (stereo partly drawn), the viability at 1000 µM falls from 80% to 7%.

First: COc1ccc(OP(=O)(O[C@H]2[C@H](O)[C@@H](CO)O[C@H](O)[C@@H]2NC(C)=O)N2CCC[C@H]2C(=O)OC(C)(C)C)cc1 (stereo partly drawn)
Second: CC(=O)N[C@@H]1[C@@H](O)[C@H](O)[C@@H](CO)O[C@H]1O [N-ACETYLGLUCOSAMINE]
The viability at 1000 µM of the first is lower: 5% for the first, 70% for the second.

`N[C@H]1C(O)O[C@H](CO)[C@@H](O)[C@@H]1O` (stereo partly drawn) [GLUCOSAMINE] gave a viability at 1000 µM of 88%.

Test system: not listed separately
Assay: Stability of compound in guinea pig serum assessed as hydrolysis after 17 hrs by NMR analysis
Assay type: ADME, cell-free, Cavia porcellus
Details: not given
Procedure, shortened: as §3

With `COc1ccc(OP(=O)(O[C@H]2[C@H](O)[C@@H](CO)O[C@H](O)[C@@H]2NC(C)=O)N2CCC[C@H]2C(=O)OC(C)(C)C)cc1` (stereo partly drawn) the Stability was “Stable”.

Test system: not listed separately
Assay: Cytotoxicity against human articular chondrocytes assessed as metabolic activity at 250 uM by WST-1 assay
Details: read-out: Activity
Procedure, shortened: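 Metabolic activity measured by WST-1 in parallel with the human explant assay and reported as a percentage.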

With `N[C@H]1C(O)O[C@H](CO)[C@@H](O)[C@@H]1O` (stereo partly drawn) [GLUCOSAMINE] the viability at 250 µM was 85.3%.
